M4 ag = CHRM4 agonism in calcium assay. P08173. CHO-K1 hM4/Gqi5, Fluo-8 calcium fluorescence; vehicle 0%, full acetylcholine response 100%. activation, % at 3 µM. actives 0.14% (n = 360,000). AID 624127;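 active means activation above the run mean over all test wells plus 3 SD, cut at about 32% in these data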;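 further: peak over basal fluorescence ratio per well then scaled between controls; 0% = DMSO wells and 100% = acetylcholine at EC100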
M5 antag = antagonists of human muscarinic M5 receptor (CHRM5). CHO-hM5 cells, Fluo-8 calcium fluorescence, ACh EC80. inhibition, % at 3 µM. actives 0.59% (n = 360,000). AID 624040;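 active means inhibition above a per-plate cutoff, the mean of that plate's test compounds plus 3 SD, cut at about 27% in these data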;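 further: 0% = acetylcholine EC80 with DMSO and 100% = DMSO without agonist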
Target sequence (P08912 whole entry, looked up): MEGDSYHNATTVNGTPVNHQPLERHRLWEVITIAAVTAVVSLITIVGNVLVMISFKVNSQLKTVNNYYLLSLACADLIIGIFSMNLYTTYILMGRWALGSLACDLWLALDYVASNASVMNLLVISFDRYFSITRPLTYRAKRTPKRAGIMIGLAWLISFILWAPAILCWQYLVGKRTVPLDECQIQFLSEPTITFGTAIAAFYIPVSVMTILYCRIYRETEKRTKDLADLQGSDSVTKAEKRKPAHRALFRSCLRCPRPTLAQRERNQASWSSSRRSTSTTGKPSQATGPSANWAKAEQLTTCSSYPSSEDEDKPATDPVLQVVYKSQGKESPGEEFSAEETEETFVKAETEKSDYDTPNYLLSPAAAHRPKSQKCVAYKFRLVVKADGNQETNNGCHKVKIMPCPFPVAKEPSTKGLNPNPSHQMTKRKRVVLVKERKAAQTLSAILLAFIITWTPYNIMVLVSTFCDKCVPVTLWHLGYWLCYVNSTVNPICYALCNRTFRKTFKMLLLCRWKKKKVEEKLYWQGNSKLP
CHRM5 PAM = potentiates acetylcholine response at human M5 receptor. P08912. CHO-K1 hM5, Fluo-8 calcium, ACh EC20 PAM; 0% = ACh EC20, 100% = ACh EC100. activation, % at 3 µM. actives 0.3% (n = 360,000). AID 624038;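 active means activation above the run cutoff, the mean activation of all test compounds plus 3 SD, cut at about 18% in these data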
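Probe or stimulus: acetylcholine, EC20 level; Assay system: human M5 receptor in CHO-K1 cells; Schedule: compound preincubation 140 s before EC20 acetylcholine addition; Technique: intracellular calcium via Fluo-8 fluorescence; Dosing: single-point, 3 µM nominal; Read-out basis: percent activation from peak-over-basal fluorescence ratio, scaled EC20-to-EC100 acetylcholine; Repeats: one well per compound, no replicates.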
M4 PAM = potentiates acetylcholine response at human M4 receptor | activation, % at 3 µM | actives 0.4% (n = 360,000) | CHO-K1 hM4/Gqi5, Fluo-8 calcium fluorescence, ACh EC20; 0% = ACh EC20, 100% = maximal ACh;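 active means activation above its plate's cutoff, the mean activation of sample wells plus 3 SD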
CHRM5 agonist = CHRM5 agonism in calcium assay; actives 0.19% (n = 360,000); activation, % at 3 µM; CHO-K1 hM5 cells, Fluo-8 calcium fluorescence; 0% DMSO wells, 100% maximal acetylcholine response; AID 624037;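 active means activation above the run's mean over test compounds plus 3 SD, cut at about 23% in these data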;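 further: signal is peak over basal fluorescence ratio across the kinetic read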
M4 antag = CHRM4 antagonism in calcium assay; P08173; CHO-hM4 cells, ACh EC80, Fluo-8 calcium fluorescence; inhibition, % at 3 µM; actives 0.73% (n = 360,000); AID 624125;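 active means inhibition above its plate's cutoff, the mean inhibition of sample wells plus 3 SD, cut at about 27% in these data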;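 further: 0% = acetylcholine EC80 with DMSO and 100% = DMSO without agonist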
Active calls of the source: *. In the library only some 1.9% were active in any assay of this set; here they are far more common.

SMILES | M4 ag | M5 antag | CHRM5 PAM | M4 PAM | CHRM5 agonist | M4 antag
Cc1ccc(S(=O)(=O)N2CCCCC2)cc1NC(=O)Cn1cnc2c1c(=O)n(C)c(=O)n2C | 1.2 | 6.6 | 0.2 | 4.8 | 2.1 | -3.0
COc1ccc(OC)c(C(C(=O)NC2CCCCC2)N(C(=O)c2ccccn2)c2cccnc2)c1 (stereo not drawn) | 0.9 | 8.7 | 3.0 | -1.6 | -3.3 | 2.2
Cc1cccc(CSC(Nc2ccc(F)cc2)=C(C#N)C#N)c1 | 11.2 | 29.5* | -15.1 | -13.6 | 6.4 | 18.1
O=C(NN=Cc1c(O)ccc2ccccc12)c1ccncc1 | 10.6 | 8.9 | -19.3 | -1.8 | 46.0* | -3.2
O=C(CN1C(=O)C(=O)c2ccccc21)NCCc1ccccc1 | 2.1 | 0.0 | 5.5 | -1.8 | 2.0 | -4.8
O=C(O)C1CCCCC1C(=O)NCc1ccc(F)cc1 (stereo not drawn) | 0.3 | -2.4 | 4.3 | 33.7* | 1.6 | -1.0
Cc1cc(C)cc(S(=O)(=O)c2cn(C)c3cc(N4CCN(C)CC4)c(F)cc3c2=O)c1 | 1.4 | 1.5 | -4.2 | -2.6 | -3.1 | -0.3
CSc1ccc(CN2CCN(C3CCCC3)C(CCO)C2)cc1 (stereo not drawn) | 1.8 | 0.2 | -0.5 | -26.7 | -15.2 | 57.3*
c1ccc(-c2noc(C3CCC3)n2)nc1 | 0.9 | -9.8 | 18.4* | 1.3 | 4.6 | -6.9
O=C1/C(=C/c2cccc(Br)c2)SC(=S)N1CCC(=O)N(CCO)c1ccccc1 | 1.3 | 3.9 | 9.3 | 3.9 | 1.5 | -8.2
C#C[C@]1(OC(C)=O)CCC2C3CCC4=CC(=O)CC[C@@H]4C3CC[C@@]21C (stereo partly drawn) | 12.9 | 2.9 | -16.9 | -6.8 | 26.6* | -9.3
Cc1ccc(N(CC(=O)NC2CCCCC2)C(=O)CCCC(=O)Nc2ccccn2)cc1 | 0.6 | 9.3 | 3.1 | -4.3 | -1.2 | 7.1
CCc1cccc(C)c1NC(=O)c1ccccc1 | 9.8 | 15.6 | -13.5 | -11.0 | 0.3 | 4.5
COc1ccccc1NS(=O)(=O)c1cccc(C(=O)NCC(c2ccccc2OC)N2CCCC2)c1 (stereo not drawn) | 0.9 | 6.7 | -24.5 | -10.0 | -10.7 | 2.6
COc1ccc2ccccc2c1-c1sc(Nc2ccccc2)n[n+]1-c1ccc(F)cc1 | 32.1* | 35.5* | -32.7 | -7.9 | 28.1* | 9.1
N#CC(C#N)=C(Nc1ccc(F)cc1)SCc1cccc(Br)c1 | 10.4 | 31.9* | -19.4 | -15.1 | 6.2 | 19.0
CC(C)(C)C(=O)/C=c1\s/c(=C\c2ccc(-c3ccc([N+](=O)[O-])cc3)o2)c(=O)n1CC(=O)NC(N)=O | 9.3 | 32.5* | -12.3 | -9.2 | 9.4 | 17.1
O=C(NCCS(=O)(=O)N1CCN(c2ccc(F)cc2)CC1)c1ccco1 | 1.0 | -3.4 | 4.4 | -3.5 | 0.0 | -7.7
CN1C[C@@H]2[C@@H]3C(=O)N(C)C(=O)[C@@H]3[C@](Cc3ccccc3)(C1=O)N2C(=O)c1ccc(Cl)cc1 | 2.9 | 11.2 | -1.2 | 6.6 | 1.0 | 1.0
CN1CCN(C2=Cc3ccccc3Sc3cc(F)c(Cl)cc32)CC1 | 4.0 | 14.9 | -29.0 | -18.8 | -12.5 | 28.7*
COc1ccc(OC)c(S(=O)(=O)n2nnc3ccccc32)c1 | -0.2 | -1.1 | 2.4 | 1.8 | -1.0 | 10.1
COCCn1c2nc(=O)n(-c3ccccc3)c(=O)c-2nc2ccccc21 | 65.2* | 7.6 | -6.0 | -12.2 | 28.4* | 17.3
COc1ccccc1-n1c(C)nc2cc(C(=O)O)ccc21 | 1.2 | 4.9 | 18.8* | 13.5 | 1.4 | 19.2
CC1(C)CC(=O)C2=C(C1)NCN(Cc1ccccc1)C2 | 1.1 | -10.6 | 12.9 | 34.4* | 5.8 | -4.0
O=[N+]([O-])c1ccc2c(c1)nnn2-c1ccccc1 | 1.1 | 9.3 | 0.2 | -1.4 | -4.6 | -0.1

High-throughput results as filed in PubChem.
